Screening data: PubChem BioAssay, several laboratories
KCNK9 inh: KCNK9 potassium channel inhibitors, primary screen, HEK293 cells, thallium flux | FluxOR thallium flux fluorescence; hits give low values | B-score at 10 µM | Potassium channel subfamily K member 9 (Homo sapiens), Q9NPC2 | AID 488922, 2010 | 1.2% of 310,000 active;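 active = ratio B-score over 3 SD below the library mean, with starting fluorescence within 5 SD of its mean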;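 note: negative B-score means less thallium flux so channel inhibition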
Cl transport mod: KCC2 cotransporter modulators, thallium flux, primary screen, cell-based, HEK293 KCC2, FluoZin-2 fluorescence, MLSMR; Solute carrier family 12 member 5 (Homo sapiens), Q9H2X9; KCC2 cells, thallium flux FluoZin-2 fluorescence; B-score of Tl+ flux slope (higher = more flux/activation; lower = inhibition) at 10 µM; 2.2% of 190,000 active; AID 1456, 2008;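 active = thallium flux slope and its plate-corrected score both differing from the plate sample mean at a set confidence after two filtering rounds, in either direction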;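 note: slope of fluorescence scaled to starting intensity during 10 to 20 s after thallium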
Target sequence (Q9H2X9 whole entry, looked up): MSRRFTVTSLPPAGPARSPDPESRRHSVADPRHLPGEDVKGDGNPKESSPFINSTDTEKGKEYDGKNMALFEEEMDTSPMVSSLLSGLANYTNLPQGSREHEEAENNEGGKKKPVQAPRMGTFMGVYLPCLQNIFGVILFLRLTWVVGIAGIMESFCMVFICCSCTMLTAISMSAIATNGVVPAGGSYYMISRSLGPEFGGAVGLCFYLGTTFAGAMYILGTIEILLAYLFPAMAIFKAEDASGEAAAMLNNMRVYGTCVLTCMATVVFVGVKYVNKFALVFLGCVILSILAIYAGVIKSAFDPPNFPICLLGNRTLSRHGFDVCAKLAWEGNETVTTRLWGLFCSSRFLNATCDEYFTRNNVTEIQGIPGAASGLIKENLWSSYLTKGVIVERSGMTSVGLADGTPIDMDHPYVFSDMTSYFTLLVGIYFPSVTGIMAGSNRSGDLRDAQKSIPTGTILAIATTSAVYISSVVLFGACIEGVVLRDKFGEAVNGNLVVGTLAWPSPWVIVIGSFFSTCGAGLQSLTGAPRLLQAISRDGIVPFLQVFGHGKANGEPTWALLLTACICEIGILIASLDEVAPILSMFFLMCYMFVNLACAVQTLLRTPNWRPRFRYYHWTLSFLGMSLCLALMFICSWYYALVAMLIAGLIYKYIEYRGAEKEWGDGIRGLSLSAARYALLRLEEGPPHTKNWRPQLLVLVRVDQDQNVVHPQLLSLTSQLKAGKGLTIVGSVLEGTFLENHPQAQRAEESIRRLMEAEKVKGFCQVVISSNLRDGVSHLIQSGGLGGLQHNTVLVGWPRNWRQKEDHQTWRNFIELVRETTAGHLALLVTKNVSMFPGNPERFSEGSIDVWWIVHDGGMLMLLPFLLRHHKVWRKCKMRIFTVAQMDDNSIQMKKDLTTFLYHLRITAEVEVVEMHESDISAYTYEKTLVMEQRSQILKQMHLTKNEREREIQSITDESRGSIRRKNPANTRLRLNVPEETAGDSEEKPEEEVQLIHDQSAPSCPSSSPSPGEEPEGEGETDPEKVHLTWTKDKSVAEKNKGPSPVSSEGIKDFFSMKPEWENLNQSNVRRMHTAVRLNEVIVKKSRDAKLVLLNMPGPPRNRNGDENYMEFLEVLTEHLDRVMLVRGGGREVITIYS
KCNQ1 inh: inhibitors of human KCNQ1 channel, primary screen, cell-based, thallium flux, high-throughput; Potassium voltage-gated channel subfamily KQT member 1 (Homo sapiens), P51787; CHO-K1 KCNQ1, FluxOR thallium flux fluorescence; hits give high values; B-score at 10 µM; 1.3% of 310,000 active; AID 2642, 2010;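 active = compounds whose thallium flux B-score, printed positive for inhibition, exceeds three library SD while starting fluorescence stays within three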;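 note: channel opened by potassium depolarization with thallium stimulus after 20 min compound exposure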
hERG protect: hERG rescue from dofetilide block, primary screen, cell-based, CHO-hERG, FluxOR thallium flux, dofetilide IC70; AID 1511, 2009; activation (rescue from dofetilide block), less the hit threshold, % at 10 µM; dofetilide IC70 present; 0.51% of 310,000 active; Voltage-gated inwardly rectifying potassium channel KCNH2 (Homo sapiens), Q12809;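 active = activation above the mean of controls blocked by dofetilide plus 5 SD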;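 note: thallium influx through hERG after potassium depolarization seen as dye fluorescence rise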
KCNK3 inh: human KCNK3 channel inhibitors, primary screen, CHO cells, FluxOR thallium flux, B-score; Potassium channel subfamily K member 3 (Homo sapiens), O14649; FluxOR fluorescence; hits give low values; B-score at 10 µM; 0.84% of 340,000 active; AID 602410, 2012;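 active = B-score under library mean minus 4 SD, starting fluorescence ratio at most library mean plus 5 SD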;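 note: more negative B-score means stronger inhibition of thallium flux through KCNK3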
KCNQ1 act: potentiators or activators of KCNQ1 channel, primary screen, cell-based, thallium flux, high-throughput. CHO-K1 KCNQ1, thallium flux FluxOR fluorescence; hits give high values. B-score at 10 µM. 0.35% of 310,000 active. AID 2648, 2010;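 active = fluorescence ratio B-score, a plate-corrected score, at least three library SD, with initial intensity B-score within 5 SD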
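Assay system: CHO-K1 cells stably expressing KCNQ1; Medium: assay buffer with matched DMSO; Also added: K+/Tl+ depolarizing stimulus; Dosing: single dose; Timing: dye 90 min, compound 20 min, room temperature; Measured by: kinetic FluxOR thallium fluorescence, 10-s 1-Hz baseline, 110-s post-stimulus read; Read-out: peak-minus-minimum fluorescence over initial fluorescence, negative-control normalized, B-scored.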
KCC2 sec1: KCC2 modulators in sodium-free buffer, confirmation, cell-based, HEK293 KCC2, thallium flux, secondary assay; shares compounds with Cl transport mod; FluoZin2 fluorescence; hits give high values; 15% of 3,700 active; normalised thallium flux (F/F0 slope) at 10 µM;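 active = thallium flux slope above the same plate's solvent-only control mean plus 3 SD; inconclusive = the two replicate wells disagree; inactive = no significant difference from solvent-only control wells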
KCC2 bumet counter: thallium flux persisting under bumetanide in KCC2 cells, confirmation, counter-screen for KCC2 modulator project, cell-based, HEK293 KCC2, FluoZin2, secondary assay 3. shares compounds with Cl transport mod. HEK293-KCC2 + bumetanide/ouabain; hits give high values. normalized thallium flux at 10 µM. 49% of 3,700 active. AID 1714, 2009;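 active = thallium entry rate above the same plate's blocked-transporter control wells by more than 3 SD; inconclusive = the two repeat wells disagree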;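 note: raw slope of fluorescence over initial fluorescence between 10 and 20 s after thallium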
KCC2 secondary2: KCC2 modulators without ouabain present, confirmation, cell-based, HEK293 KCC2, thallium flux, FluoZin2, secondary assay 2; shares compounds with Cl transport mod; thallium flux FluoZin2 fluorescence; actives lie on both sides; F/F0 rise rate, 10–20 s post-thallium; normalized thallium flux at 10 µM; 23% of 3,700 active; AID 1715, 2009;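 active = thallium flux slope more than 3 SD above or below the plate's solvent-only control mean, mostly below; inconclusive = the two repeat wells disagreed; inactive = no significant shift from solvent-only controls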;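 note: raw slope with 0.1% DMSO as baseline and bumetanide as block control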
HEK293 Tl flux: thallium flux modulation in parental HEK cells, confirmation, counter-screen for KCC2 modulator project, cell-based, counterscreen 1. shares compounds with Cl transport mod. HEK293 parental cells, thallium flux FluoZin2, ouabain; baseline-ratio fluorescence slope, 10–20 s after thallium. thallium flux rate (normalised fluorescence) at 10 µM. 46% of 3,700 active;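 active = thallium flux rate significantly above the same plate's solvent-only control wells, beyond their mean plus 3 SD; inconclusive = the two replicate wells gave conflicting results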
KCC2 retest ouab: KCC2 inhibitors and activators, ouabain retest, confirmation, HEK-KCC2 cells; shares compounds with Cl transport mod; HEK293-KCC2, thallium flux FluoZin2 fluorescence; bidirectional: low = inhibitor, high = activator; raw Tl+ flux slope (below DMSO = inhibition, above = activation) at 10 µM; 48% of 3,700 active; AID 1717, 2009;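 active = thallium flux slope beyond 3 SD from same-plate DMSO control mean in most replicates, usually higher, sometimes lower; inconclusive = repeat tests gave conflicting results; inactive = no significant difference from controls in most replicates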;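 note: slope of initial-normalized fluorescence between seconds 10 and 20 after thallium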
HEK counter2: native HEK Tl+ uptake effects, second counter-screen – HEK cells, counterscreen 2, counter-screen for KCC2 modulator project, confirmation; 33% of 3,700 active; shares compounds with Cl transport mod; thallium flux slope at 10 µM; AID 1718, 2009; HEK293 parental, thallium flux FluoZin-2 fluorescence slope;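 active = thallium flux slope above the same plate's solvent-control mean plus 3 SD in both duplicate wells; inconclusive = duplicate wells that disagreed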;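 note: run without ouabain in cells lacking the KCC2 cotransporter; slope of fluorescence scaled to its starting value between 10 and 20 s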
KCNQ1 inh valid: KCNQ1 potassium channel inhibitors, confirmation, cell-based, Tl flux, duplicate | shares compounds with KCNQ1 inh | KCNQ1 cell line, FluxOR thallium flux fluorescence | inhibition, % at 10 µM | 93% of 1,600 active;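 active = primary screen active, with duplicate mean exceeding buffer control mean plus 3 SD of buffer wells, cut at about 28% in these data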;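 note: 0% = buffer control ratio and 100% = XE991 inhibitor control ratio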
CHO KCNQ1 ctr: thallium flux effects in parental CHO cells, counter-screen for KCNQ1 inhibitor project, cell-based, Tl flux | shares compounds with KCNQ1 inh | parental CHO-K1, FluxOR thallium flux fluorescence ratio; hits give low values; zero means no signal rise above baseline | fluorescence ratio (Tl flux) at 10 µM | 21% of 1,600 active | AID 588366, 2011;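 active = mean of duplicate thallium-flux fluorescence ratios in parental host cells more than 5 SD below the buffer control mean, cut at about 0.38 in these data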;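 note: ratio is peak minus minimum fluorescence divided by baseline fluorescence; actives read low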
KCNQ1 APC inh: KCNQ1 channel inhibitors, confirmation, orthogonal assay, cell-based, automated electrophysiology; shares compounds with KCNQ1 inh; KCNQ1-CHO cells, automated patch clamp current; calls only at 10 µM; 20% of 490 active; AID 624120, 2012;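 active = KCNQ1 current drop exceeding 3 SD of negative control wells, seen in both duplicate runs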;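 note: steady state current during a 2 s step from -80 to +40 mV; negative values mean current inhibition and positive values mean potentiation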
KCNQ2 spec: KCNQ2 channel inhibition, selectivity assay for KCNQ1 inhibitor project, cell-based | shares compounds with KCNQ1 inh | KCNQ2 cells, FluxOR thallium flux fluorescence | inhibition, % at 10 µM | 71% of 1,600 active | AID 651746, 2012;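 active = mean percent inhibition of the KCNQ2 thallium signal more than 5 SD above the buffer-only control wells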;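 note: KCNQ2 expressed in CHO cells; 0% = buffer control wells and 100% = XE-991 inhibitor control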
KCNQ1-KCNE1 inh: KCNQ1/KCNE1 channel inhibition, selectivity assay for KCNQ1 inhibitor project, CHO-K1 cells, thallium flux, FluxOR; 77% of 1,600 active; AID 652147, 2013; inhibition, % at 10 µM; FluxOR thallium flux fluorescence; shares compounds with KCNQ1 inh;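 active = mean percent inhibition of duplicate wells above the buffer-only control mean plus 3 SD of those controls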;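 note: 0% = buffer only wells and 100% = XE-991 inhibitor control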
KCNK9 inh conf: KCNK9 potassium channel inhibitors, confirmation, HEK293 cells, thallium flux, duplicate | inhibition, % at 10 µM | FluxOR thallium flux fluorescence | 43% of 4,900 active | shares compounds with KCNK9 inh;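 active = thallium signal inhibited by more than 5 SD of the compound-free buffer control wells, on both duplicate plates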;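 note: 0% = assay buffer control wells without compound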
Kir2-1 spec: mouse Kir2.1 channel inhibition, confirmation, selectivity assay for KCNK9 modulator project, cell-based, HEK293, thallium flux. Kir2.1 cells, FluxOR thallium flux fluorescence. shares compounds with KCNK9 inh. AID 492993, 2010. inhibition, % at 10 µM. 4% of 4,900 active;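 active = thallium signal drop more than 5 SD beyond the mean of the no-compound control wells, seen in both duplicate plates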;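 note: signal is fluorescence rise after thallium addition divided by baseline fluorescence; plate controls were assay buffer only for no effect and full block by chlorpromazine control for full effect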
KCNK9 uninduced: thallium flux in non-induced HEK293 cells, confirmation, counter-screen for KCNK9 inhibitor project, cell-based, second counter screen, non-induced KCNK9-HEK293; shares compounds with KCNK9 inh; FluxOR thallium flux; inhibition, % at 10 µM; 40% of 4,900 active;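 active = thallium signal drop beyond 5 SD of the untreated control mean, on both duplicate plates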;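 note: plate controls were buffer only IC0 wells for no effect and SID17386958 at its maximal inhibitory level for full effect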
KCNK3 confirm: retest of human KCNK3 channel inhibitors, confirmation, CHO cells, FluxOR thallium flux, triplicate. shares compounds with KCNK3 inh. FluxOR fluorescence; 0% buffer, 100% carvedilol maximal block. ratio percent of control, % at 10 µM. 99% of 2,400 active;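 active = ratio percent of control, averaged over triplicates, above buffer control mean plus 5 SD, cut at about 64% in these data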;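 note: ratio is the fluorescence rise from min to max over baseline after thallium stimulus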
KCNK3 uninduced: thallium flux inhibition in non-induced cells, primary screen, counter-screen for KCNK3 inhibitor project, cell-based, non-induced KCNK3 line, FluxOR thallium, triplicate; non-induced KCNK3 parental cells; hits give low values; AID 651747, 2012; thallium flux ratio (lower = more inhibition) at 10 µM; 40% of 2,400 active; shares compounds with KCNK3 inh;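 active = thallium flux ratio, averaged over three wells, more than 5 SD below the buffer control mean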;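 note: host cells are CHO cells without KCNK3 induction; ratio is peak minus trough fluorescence over baseline then normalized to buffer controls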
Numbers without * were called inactive; i = inactive; ? = inconclusive; nt = no result given; + = active, no number. In the library only some 4.1% were active in any assay of this set; here they are far more common.

SMILES	KCNK9 inh	Cl transport mod	KCNQ1 inh	hERG protect	KCNK3 inh	KCNQ1 act	KCC2 sec1	KCC2 bumet counter	KCC2 secondary2	HEK293 Tl flux	KCC2 retest ouab	HEK counter2	KCNK3 confirm	KCNK3 uninduced	others
NC(=O)C1CCN(C(=O)CCC(=O)c2cccs2)CC1	nt	nt	nt	nt	i	nt	nt	nt	nt	nt	nt	nt	nt	nt
CC(C)(C)c1ccc(-c2nc(NCc3cccnc3)c3ccccc3n2)cc1	-9.27*	0.39	15*	-2.4	i	i	nt	nt	nt	nt	nt	nt	nt	nt	KCNQ1 inh valid=152.5*;CHO KCNQ1 ctr=0.47;KCNQ1 APC inh=i;KCNQ2 spec=100.0%*;KCNQ1-KCNE1 inh=186.0%*;KCNK9 inh conf=26.0%*;Kir2-1 spec=i;KCNK9 uninduced=41.5%*
Cc1ccc(C(=O)CC2(O)C(=O)N(C)c3ccc(Br)cc32)c(C)c1 (configuration not stated)	i	-3.63*	i	0.6	-9.56*	i	0.00858	?	0.0311	0.00897*	0.022	0.0101	93.0*	i
O=C(C1CCCN(S(=O)(=O)c2cccc3nsnc23)C1)N1CCc2ccccc21 (configuration not stated)	i	nt	i	-7.5	i	i	0.00651	0.0071	0.0309	?	0.0238	0.0107	nt	nt	KCNK9 inh conf=i;Kir2-1 spec=i;KCNK9 uninduced=i
Cc1cc(OC(=O)c2cccc(F)c2)c([N+](=O)[O-])c(=O)[nH]1	i	nt	i	-6.3	i	i	nt	nt	nt	nt	nt	nt	nt	nt
COc1ccc(Cn2nnnc2C(CC(C)C)N2CCN(c3ccccc3)CC2)cc1 (configuration not stated)	i	nt	i	-10.6	-9*	i	0.00877	0.00413	0.033	0.00669	0.0183	0.011	99.7*	i
Cc1c(/C=N/NC(=O)c2ccccc2O)c2ccccn2c1C(=O)c1ccc(F)cc1	-7.89*	-3.76*	10*	-20.3	-11.4*	i	0.0178	?	0.0299	0.0073	0.0142	0.00996	129.3*	0.156*
Cc1ccc(-c2csc(Cc3nc(-c4cc5ccccc5oc4=O)cs3)n2)cc1	i	nt	i	-8.6	i	i	0.0166	0.00505	0.0289	0.00703	0.0155	0.00971	nt	nt
CC(C)CC(c1nnnn1Cc1cccs1)N1CCN(c2nc3ccccc3s2)CC1 (configuration not stated)	-11.7*	-5.11*	i	-12.0	-10.3*	i	0.006	0.00498	?	0.00756	?	0.0112	128.7*	0.121*	KCNK9 inh conf=38.0%*;Kir2-1 spec=i;KCNK9 uninduced=i
Cc1csc2ncc(C(=O)N3CCCc4ccccc43)c(=O)n12	i	0.228	i	-3.3	i	i	nt	nt	nt	nt	nt	nt	nt	nt
